The list is not random: actives were taken first. Their share in the collection is about 1.5%.
PLK1 inh: blocks human PLK1 kinase activity. P53350. recombinant PLK1 kinase, TR-FRET peptide phosphorylation. inhibition, % at 10 µM. actives 0.53% (n = 97,000). AID 619;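 active means inhibition of 50% or more in the single-concentration screen; inactive means inhibition below 50%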
AP ELISA ortho: orthogonal test for alternative complement pathway inhibitors | Human serum alternative complement pathway, LPS-coated ELISA, C3 deposition; tested in compound mixtures | actives 0.08% (n = 62,000) | AID 1235 | inhibition, % at 5 µM;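 active means inhibition above 30% in each of the two pooled mixtures holding the compound, so the lower value exceeds 30%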
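Test system: human serum alternative complement pathway, C3 deposition on LPS-coated wells; also added: Plate-bound LPS; doses: 5 µM per compound in ten-compound mixtures; schedule: 1 h at 37 °C; detection: Anti-C3 ELISA, OD 450 nm; evaluation: percent inhibition of C3 deposition onto LPS; repeats: two pool placements per compound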
HEK293 NFkB inh: inhibitors of the PMA/ionomycin-induced NF-kB reporter in HEK293 cells | inhibition, % at 3 µM | actives 0.21% (n = 62,000) | HEK-293 NF-kB luciferase reporter, luminescence | AID 465;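 active means inhibition above the mean of all tested compounds plus 3 SD, cut at about 40% in these data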
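Timing: 1 h pretreatment, 16 h stimulation, 37 °C; system: HEK-293 cells with stable firefly luciferase reporter driven by four HIV NF-kB elements; doses: 3 µM once, 0.30% DMSO; measured by: luciferase luminescence; control set: DMSO and 10 µM reference inhibitor; repeats: single test; reagent: PMA plus ionomycin mix as NF-kB-activating stimulus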
HePTP inhibitor: inhibitors of human HePTP phosphatase | actives 0.64% (n = 110,000) | P35236 | inhibition, % at 20 µM | recombinant HePTP phosphatase activity, OD absorbance; in the data active means inhibition above about 50%
PLK1 PBD inh: inhibitors of human Plk1 polo box domain binding | P53350 | Plk1 PBD phosphopeptide binding, fluorescence polarization | inhibition, %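 (tested at about 20 µM)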 | actives 0.13% (n = 97,000); in the data active means inhibition above about 34%, passing the limit was not always enough
PTK2B oligo ant: blocks oligomerization of human Pyk2 in cells. Q293 cells, Pyk2 FERM NanoBiT luminescence; active compounds read low. z-score (the deposit names both 25 µM and 10 µM). actives 0.83% (n = 99,000);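 active means Z-score of -3 or lower, scaled per plate to the spread of control and sample wells; inactive means z-score above -3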;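 further: negative z-score means lost luminescence so less FERM oligomerization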
Target sequence (Q14289 whole entry, looked up): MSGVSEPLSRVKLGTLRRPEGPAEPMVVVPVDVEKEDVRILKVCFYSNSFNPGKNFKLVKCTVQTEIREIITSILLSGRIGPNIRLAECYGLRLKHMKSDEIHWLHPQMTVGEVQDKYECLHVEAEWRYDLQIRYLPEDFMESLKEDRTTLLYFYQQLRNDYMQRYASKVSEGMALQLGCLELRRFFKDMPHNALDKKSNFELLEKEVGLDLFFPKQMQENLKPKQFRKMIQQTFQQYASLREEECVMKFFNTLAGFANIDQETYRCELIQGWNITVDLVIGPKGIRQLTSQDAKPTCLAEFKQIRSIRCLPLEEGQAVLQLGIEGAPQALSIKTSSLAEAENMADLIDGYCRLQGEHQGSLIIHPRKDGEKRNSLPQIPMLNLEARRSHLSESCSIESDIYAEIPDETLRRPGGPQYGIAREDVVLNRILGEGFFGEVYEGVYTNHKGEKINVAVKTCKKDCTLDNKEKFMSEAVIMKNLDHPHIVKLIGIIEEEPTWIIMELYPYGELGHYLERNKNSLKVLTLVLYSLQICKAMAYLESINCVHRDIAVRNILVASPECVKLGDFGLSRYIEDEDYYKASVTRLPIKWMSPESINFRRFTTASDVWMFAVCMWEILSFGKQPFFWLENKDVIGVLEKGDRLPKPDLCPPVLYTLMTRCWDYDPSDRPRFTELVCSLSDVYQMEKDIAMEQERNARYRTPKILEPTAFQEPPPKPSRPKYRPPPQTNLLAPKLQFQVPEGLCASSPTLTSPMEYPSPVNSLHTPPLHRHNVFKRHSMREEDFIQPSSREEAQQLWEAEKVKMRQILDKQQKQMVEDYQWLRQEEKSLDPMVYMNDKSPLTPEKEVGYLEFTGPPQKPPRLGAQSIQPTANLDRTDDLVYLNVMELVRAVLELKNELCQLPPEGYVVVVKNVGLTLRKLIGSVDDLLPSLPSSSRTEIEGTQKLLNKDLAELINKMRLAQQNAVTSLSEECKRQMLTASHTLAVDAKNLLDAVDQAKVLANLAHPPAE
Hits are given with their value; 0 = inactive; - = not tested or not shown.

SMILES	PLK1 inh	AP ELISA ortho	HEK293 NFkB inh	HePTP inhibitor	PLK1 PBD inh	PTK2B oligo ant
O=c1oc2cc(O)c([N+](=O)[O-])cc2cc1-c1csc(-c2cc3ccccc3oc2=O)n1	-	-	-	83.9	-	-
CN(C)C(=O)CCc1nc(-c2ccc(C(C)(C)C)cc2)no1	0	0	0	0	0	0
CCc1ccccc1N(CC)C(=O)CCc1nc(-c2ccc(C)cc2)no1	0	0	0	0	0	-3
Cc1onc(-c2ccccc2)c1C(=O)N1CCN(c2ccc(Cl)cc2)CC1	-	-	-	104.2	-	-
Cc1ccc(CN(C#N)c2nc(C)cc(C)n2)cc1	0	-	-	-	0	0
Cc1cc(C)cc(OCC(=O)Nc2cccc(-c3nnc(-c4ccco4)o3)c2)c1	0	0	0	0	0	-3.9
Cc1[nH]nc2c1C1(CCN(C(=O)c3ccccc3)CC1)C(C#N)=C(N)O2	0	0	0	0	0	0
N/C(=N\c1nc(C(F)(F)F)cc(=O)[nH]1)Nc1ccc(Oc2ccccc2)cc1	-	-	-	0	-	-
CCN(CC)c1ccc2cc(NC(=O)CCC(=O)O)c(=O)oc2c1	-	0	53.1	0	-	0
O=C(Nc1cccc(S(=O)(=O)C(F)F)c1)c1ccc(Cl)c(S(=O)(=O)N2CCOCC2)c1	-	0	0	0	-	-3
COc1ccccc1/C=C1\SC(=S)N(CC(=O)NNc2ccccc2)C1=O	-	-	-	0	-	-
Cc1ccc(-c2nc(CS(=O)(=O)CC(=O)NCCCN3CCN(C)CC3)c(C)o2)cc1	0	0	0	0	0	-
O=C(Cc1ccc(F)cc1F)Nc1ccc(I)cc1	-	-	-	0	-	-
COc1ccc(Cl)cc1CN1CCN(c2nc(C)cc(C)c2C#N)CC1	62	0	0	0	0	0
N#Cc1c(NC(=O)Cn2c(=O)oc3ccccc32)oc(-c2ccccc2)c1-c1ccccc1	0	0	0	0	0	-3.77
Cc1cc(C)nc(N(C#N)Cc2ccc(Br)cc2)n1	0	0	0	0	0	-3.1
CCCNC(=O)C1CCN(S(=O)(=O)c2ccc(-c3nn[nH]n3)cc2)CC1	0	-	-	-	0	0
COc1ccc(-c2nnc(NC(=O)c3ccc(S(=O)(=O)N4CCc5ccccc5C4)cc3)o2)cc1	0	0	0	0	0	0
CCN(CC)c1ccc(/C=C(/C#N)c2nc3ccc(C)cc3[nH]2)c(OC(C)C)c1	0	-	-	-	0	-3.1
Cc1noc(C)c1COC(=O)c1cc(C)n(-c2ccccc2)c1C	0	0	0	0	0	-3.11
Cc1ccc(NC(=O)c2cc3ccccc3o2)cc1S(=O)(=O)N(C)C	0	-	-	-	0	-3.2
O=C1NN(c2ccc(F)c(Cl)c2)C(=O)/C1=C\c1ccc(-c2cccc(C(=O)O)c2)o1	-	-	-	0	-	-
CCCCCc1cc(O)c2c(C)cc(=O)oc2c1	0	0	0	0	0	0
CN1CCN(C(=O)c2cc(-c3ccc(Cl)c(Cl)c3)nc3ccccc23)CC1	-	-	-	0	-	-
CCC(C(=O)Nc1cc(Cl)ccc1Cl)c1ccccc1 (centres undefined)	-	-	-	0	-	-
SMILES	PLK1 inh	AP ELISA ortho	HEK293 NFkB inh	HePTP inhibitor	PLK1 PBD inh	PTK2B oligo ant
NC(=O)c1c(NC(=O)CCCC(=O)O)sc2c1CCCCC2	-	-	-	0	-	-
Cc1nnc(NC(=O)c2ccc(S(=O)(=O)N3CCCCCC3)cc2)o1	0	0	0	0	0	0
COc1ccc(C)cc1NC(=O)COc1ccc(C)cc1Br	-	-	-	0	-	-
CCC1CCCCN1S(=O)(=O)c1ccc(C(=O)Nc2nnc(-c3cccs3)o2)cc1 (centres undefined)	0	0	0	0	0	0
Cc1ccc(-c2nn3c(C)nnc3s2)cc1NCc1c(F)cccc1Cl	0	0	0	0	0	-3.5
O=[N+]([O-])c1ccc(N2CCN(S(=O)(=O)c3ccccc3)CC2)c(C(F)(F)F)c1	-	-	-	0	-	-
O=C1c2ccccc2C(=O)N1CCCSc1nnc(-c2cccs2)n1-c1ccccc1	-	-	-	0	-	-
CC(C)(C)C(=O)Nc1oc(-c2ccccc2)c(-c2ccccc2)c1C#N	-	-	-	0	-	-
CCN(CC)S(=O)(=O)c1ccc2nc(NC(=O)c3cccs3)sc2c1	0	-	0	-	0	0
CC(=O)Nc1ccc(C(=O)NNC(=O)CCc2ccccc2)cc1	0	-	-	-	0	0
CCOC(=O)/C(C#N)=C1/N(C)c2ccccc2N1N	-	-	-	0	-	-
N#CC1=C(N)Oc2cc(O)ccc2C1c1ccncc1 (centres undefined)	0	0	0	0	0	0
O=C(Nc1nc2ccccc2s1)c1ccc(Cl)s1	0	0	0	0	0	-
COc1ccc(N(CC(=O)NC(C)(C)C)S(=O)(=O)c2ccc(C)c([N+](=O)[O-])c2)cc1	-	-	-	0	-	-
CC(C)(C)c1ccc(CSc2nc3ccccc3c(=O)[nH]2)cc1	-	-	-	69	-	-
O=C(Nc1ccc(-c2nc3ccccc3[nH]2)cc1)c1ccc2c(c1)OCO2	0	-	-	-	0	0
CC(C)C12CN3CC(C(C)C)(CN(C1)C3c1ccc(N(C)C)cc1)C2=O (centres undefined)	-	-	-	0	-	-
N#Cc1c(NC(=O)CSc2n[nH]c(N)n2)oc(-c2ccccc2)c1-c1ccccc1	0	-	-	-	0	-3.38
CCn1c2ccccc2c2cc(CN3CCN(Cc4cccc(OC)c4)CC3)ccc21	-	-	-	0	-	-
CN(Cc1ccccc1)Cn1[nH]c(=O)ccc1=O	-	-	-	0	-	-
C=CCOc1cccc(C2c3c(oc4ccc(F)cc4c3=O)C(=O)N2CCCN2CCOCC2)c1 (centres undefined)	-	34	0	0	-	-
O=C(Nc1ccc(-c2nc3ccccc3[nH]2)cc1)c1ccc(Cl)c(Cl)c1	-	-	-	101	-	-
COC(=O)C1=C(C)NC(=O)/C1=C\c1ccc(Br)cc1	-	-	-	67	-	-
CC(=O)Nc1ccc(C(=O)OCC(=O)Nc2ccccc2Sc2ccccc2)cc1	-	-	-	-	-	-3.1
Cc1ccc(C)n1-c1cc(C(=O)O)ccc1O	-	-	-	103	-	-
SMILES	PLK1 inh	AP ELISA ortho	HEK293 NFkB inh	HePTP inhibitor	PLK1 PBD inh	PTK2B oligo ant
CN1CCc2nc(SCC(=O)Nc3cccc(F)c3)c(C#N)c(-c3cccs3)c2C1	0	-	-	-	0	-3.1
CCCCSc1nc(N)c(C#N)c(-c2cccs2)c1C#N	0	-	-	0	0	-3.8
COc1cccc(CC(NC(C)=O)C(=O)NC2CCN(c3nc(C)cc(C)c3C#N)CC2)c1OC (centres undefined)	0	0	0	0	0	0
Cc1ccc(C)n1-c1ccc(C(=O)O)c(O)c1	-	-	-	103	-	-
CN(C)c1ccc2c(c1)OC(N)=C(C#N)C2c1cccc(F)c1 (centres undefined)	-	0	44	0	-	-3.1
Cc1c(-c2ccc(Cl)s2)nc2ccccc2c1C(=O)O	-	-	-	0	-	-
CCOC(=O)NC(=O)CSc1nc(C)cc(C(F)(F)F)c1C#N	0	33	0	0	0	0
